In ChEMBL document CHEMBL4387708, “Enhancement of Benzothiazoles as Pteridine Reductase-1 Inhibitors for the Treatment of Trypanosomatidic Infections” (J Med Chem, 2019):

Legend:
Trypanosoma cruzi = experiment: Growth inhibition of trypomastigote form of Trypanosoma cruzi Y infected in human U2OS cells at 50 uM measured after 72 hrs by DRAQ5 DNA dye based confocal microscopic analysis relative to control; format: organism-based; conditions: for inhibition at 50 µM: Trypanosoma cruzi, Y, U2OS, read-out: GI
Leishmania infantum = experiment: Growth inhibition of luciferase expressing Leishmania infantum axenic amastigotes infected in human THP1 cells at 10 uM measured after 72 hrs by steady-glo luminescence assay relative to control; format: organism-based; conditions: for growth inhibition (GI): leishmania infantum, 72 h, 10 µM; for inhibition at 10 µM: Leishmania infantum, THP-1, 72 h, read-out: GI
Trypanosoma brucei [1] = experiment: Inhibition of N-terminal His-tagged Trypanosoma brucei pteridine reductase 1 at 50 uM using di-hydrobiopterine as substrate measured at 1 min interval for 50 mins in presence of NADPH relative to control
Summary of the method: (§1)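 Photometric PTR1 assay with NADPH and dihydrobiopterin substrate. H₄B formation is coupled non-enzymatically to cytochrome c reduction, read as signal increase at 550 nm.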

[2] = biological target: T1, Pteridine reductase 1 (Leishmania major) (UniProt Q01782); experiment: Inhibition of Leishmania major pteridine reductase 1 at 50 uM using di-hydrobiopterine as substrate in presence of NADPH relative to control; summary of the method: as §1
T1 sequence (whole entry): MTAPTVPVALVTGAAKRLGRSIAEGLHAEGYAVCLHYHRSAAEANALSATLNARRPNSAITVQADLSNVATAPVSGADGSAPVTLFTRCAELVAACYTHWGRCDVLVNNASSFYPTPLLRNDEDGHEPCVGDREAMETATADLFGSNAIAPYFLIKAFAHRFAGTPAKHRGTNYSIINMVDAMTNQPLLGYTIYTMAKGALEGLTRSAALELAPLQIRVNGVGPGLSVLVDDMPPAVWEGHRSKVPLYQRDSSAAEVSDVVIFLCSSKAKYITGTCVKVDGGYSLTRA

Trypanosoma brucei [3] = experiment: Growth inhibition of Trypanosoma brucei bloodstream forms at 10 uM measured after 72 hrs by resazurin-based fluorescence assay relative to control; format: organism-based; conditions: Trypanosoma brucei, read-out: GI
[4] = biological target: Voltage-gated inwardly rectifying potassium channel KCNH2 (Homo sapiens, UniProt Q12809); experiment: Displacement of Tracer Red from human ERG by fluorescence polarization assay
Cytochrome P450 1A2 = biological target: T2, Cytochrome P450 1A2 (Homo sapiens, UniProt P05177); experiment: Inhibition of human CYP1A2 expressed in baculovirus infected insect cells using beetle D-luciferin as substrate preincubated for 30 mins followed by NADPH addition and measured after 30 mins by CYP450-Glo assay
T2 sequence (P05177 whole entry): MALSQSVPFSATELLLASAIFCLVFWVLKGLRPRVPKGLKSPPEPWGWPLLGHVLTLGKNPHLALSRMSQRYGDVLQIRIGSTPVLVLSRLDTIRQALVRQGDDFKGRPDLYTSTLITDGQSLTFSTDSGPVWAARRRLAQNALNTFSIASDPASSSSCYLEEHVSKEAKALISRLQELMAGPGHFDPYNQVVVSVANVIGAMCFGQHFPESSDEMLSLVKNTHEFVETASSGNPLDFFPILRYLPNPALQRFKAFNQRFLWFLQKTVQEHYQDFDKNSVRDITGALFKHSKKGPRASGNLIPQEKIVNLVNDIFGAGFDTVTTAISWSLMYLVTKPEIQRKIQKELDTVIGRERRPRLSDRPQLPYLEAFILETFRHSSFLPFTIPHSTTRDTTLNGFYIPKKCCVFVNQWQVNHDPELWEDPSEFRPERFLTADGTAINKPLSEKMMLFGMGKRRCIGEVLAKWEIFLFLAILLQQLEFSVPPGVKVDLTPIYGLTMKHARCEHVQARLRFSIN

Cytochrome P450 2C9 = Cytochrome P450 2C9 (Homo sapiens, UniProt P11712); experiment: Inhibition of human CYP2C9 expressed in baculovirus infected insect cells using beetle D-luciferin as substrate preincubated for 30 mins followed by NADPH addition and measured after 30 mins by CYP450-Glo assay
Cytochrome P450 2C19 = Cytochrome P450 2C19 (Homo sapiens, UniProt P33261); experiment: Inhibition of human CYP2C19 expressed in baculovirus infected insect cells using beetle D-luciferin as substrate preincubated for 30 mins followed by NADPH addition and measured after 30 mins by CYP450-Glo assay
Cytochrome P450 2D6 = Cytochrome P450 2D6 (Homo sapiens, UniProt P10635); experiment: Inhibition of human CYP2D6 expressed in baculovirus infected insect cells using beetle D-luciferin as substrate preincubated for 30 mins followed by NADPH addition and measured after 30 mins by CYP450-Glo assay
Cytochrome P450 3A4 = Cytochrome P450 3A4 (Homo sapiens, UniProt P08684); experiment: Inhibition of human CYP3A4 expressed in baculovirus infected insect cells using beetle D-luciferin as substrate preincubated for 30 mins followed by NADPH addition and measured after 30 mins by CYP450-Glo assay
[5] = Cytotoxicity against human A549 cells after 48 hrs by Celltiter-glo assay; format: cell-based
[6] = Cytotoxicity against human THP1 cells after 72 hrs by MTT assay; format: cell-based, THP-1; conditions: read-out: NOAEL
[7] = Cytotoxicity against human U2OS cells assessed as reduction in cell number; format: cell-based
[8] = Mitochondrial toxicity in human 786-O cells measured after 6 hrs by MitoTracker Red chloromethyl-X-rosamine based assay; format: cell-based, 786-0
[9] = Selectivity ratio of IC50 for Leishmania major pteridine reductase 1 to IC50 for N-terminal His-tagged Trypanosoma brucei pteridine reductase 1
[10] = Inhibition of N-terminal His-tagged Trypanosoma brucei pteridine reductase 1 using di-hydrobiopterine as substrate measured at 1 min interval for 50 mins in presence of NADPH; summary of the method: as §1

Sequence of Cytochrome P450 2C19 (P33261 whole entry): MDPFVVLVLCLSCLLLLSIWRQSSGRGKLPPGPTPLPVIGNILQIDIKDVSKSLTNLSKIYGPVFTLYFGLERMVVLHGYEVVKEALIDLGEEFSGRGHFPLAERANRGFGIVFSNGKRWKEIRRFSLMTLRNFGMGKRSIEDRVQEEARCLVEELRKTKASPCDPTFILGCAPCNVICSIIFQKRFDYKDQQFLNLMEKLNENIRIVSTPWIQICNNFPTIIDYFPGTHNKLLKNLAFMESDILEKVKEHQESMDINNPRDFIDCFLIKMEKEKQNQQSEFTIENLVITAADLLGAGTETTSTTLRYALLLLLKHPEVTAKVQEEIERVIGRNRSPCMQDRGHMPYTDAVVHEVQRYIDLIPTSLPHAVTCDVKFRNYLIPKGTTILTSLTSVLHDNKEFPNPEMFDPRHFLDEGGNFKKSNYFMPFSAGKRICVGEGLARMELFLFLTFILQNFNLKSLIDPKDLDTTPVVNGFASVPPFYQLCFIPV
Sequence of Cytochrome P450 2C9 (P11712 whole entry): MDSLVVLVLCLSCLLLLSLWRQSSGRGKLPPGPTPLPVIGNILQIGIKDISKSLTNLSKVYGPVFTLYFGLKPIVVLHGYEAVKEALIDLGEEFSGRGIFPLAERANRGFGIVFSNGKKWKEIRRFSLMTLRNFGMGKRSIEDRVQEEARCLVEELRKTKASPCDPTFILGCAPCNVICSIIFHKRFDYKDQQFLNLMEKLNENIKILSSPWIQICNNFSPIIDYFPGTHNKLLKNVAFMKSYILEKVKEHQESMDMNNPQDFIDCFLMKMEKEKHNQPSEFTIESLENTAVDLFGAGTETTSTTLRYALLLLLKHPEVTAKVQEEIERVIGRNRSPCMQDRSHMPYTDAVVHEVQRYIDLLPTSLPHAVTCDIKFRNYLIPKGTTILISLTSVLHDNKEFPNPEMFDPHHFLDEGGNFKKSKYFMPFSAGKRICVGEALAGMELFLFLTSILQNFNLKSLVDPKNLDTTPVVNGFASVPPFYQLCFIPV
Sequence of Voltage-gated inwardly rectifying potassium channel KCNH2 (Q12809 whole entry): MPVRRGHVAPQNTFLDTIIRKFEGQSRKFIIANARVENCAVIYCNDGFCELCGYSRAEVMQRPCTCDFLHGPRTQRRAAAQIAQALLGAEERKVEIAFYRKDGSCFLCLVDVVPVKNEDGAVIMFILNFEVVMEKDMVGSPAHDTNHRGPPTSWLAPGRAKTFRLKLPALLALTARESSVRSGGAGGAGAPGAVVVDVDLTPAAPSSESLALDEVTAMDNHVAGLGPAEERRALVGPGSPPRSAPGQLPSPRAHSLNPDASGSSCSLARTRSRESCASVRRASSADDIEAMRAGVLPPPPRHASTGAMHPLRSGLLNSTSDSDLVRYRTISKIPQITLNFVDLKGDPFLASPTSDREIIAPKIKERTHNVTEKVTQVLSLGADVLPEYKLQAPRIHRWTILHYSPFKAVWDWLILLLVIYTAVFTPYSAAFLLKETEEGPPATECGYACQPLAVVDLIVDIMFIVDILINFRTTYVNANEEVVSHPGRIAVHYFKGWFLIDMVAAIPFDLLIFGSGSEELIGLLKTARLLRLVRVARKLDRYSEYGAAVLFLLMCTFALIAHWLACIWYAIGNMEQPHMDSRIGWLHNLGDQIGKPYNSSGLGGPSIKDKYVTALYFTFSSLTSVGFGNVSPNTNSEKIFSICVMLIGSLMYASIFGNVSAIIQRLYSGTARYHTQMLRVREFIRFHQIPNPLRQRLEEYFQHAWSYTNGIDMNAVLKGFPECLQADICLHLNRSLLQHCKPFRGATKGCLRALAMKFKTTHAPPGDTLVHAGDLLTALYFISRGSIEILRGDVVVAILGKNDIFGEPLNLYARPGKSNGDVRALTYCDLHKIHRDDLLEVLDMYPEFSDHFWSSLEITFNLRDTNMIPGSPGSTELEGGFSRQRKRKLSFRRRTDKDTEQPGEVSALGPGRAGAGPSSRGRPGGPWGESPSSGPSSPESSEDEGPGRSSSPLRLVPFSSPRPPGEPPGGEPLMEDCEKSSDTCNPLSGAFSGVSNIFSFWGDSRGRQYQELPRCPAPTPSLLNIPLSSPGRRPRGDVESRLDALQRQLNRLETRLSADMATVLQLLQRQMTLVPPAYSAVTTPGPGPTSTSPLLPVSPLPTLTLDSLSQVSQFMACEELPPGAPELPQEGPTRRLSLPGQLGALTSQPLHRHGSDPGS
Sequence of Cytochrome P450 3A4 (P08684 whole entry): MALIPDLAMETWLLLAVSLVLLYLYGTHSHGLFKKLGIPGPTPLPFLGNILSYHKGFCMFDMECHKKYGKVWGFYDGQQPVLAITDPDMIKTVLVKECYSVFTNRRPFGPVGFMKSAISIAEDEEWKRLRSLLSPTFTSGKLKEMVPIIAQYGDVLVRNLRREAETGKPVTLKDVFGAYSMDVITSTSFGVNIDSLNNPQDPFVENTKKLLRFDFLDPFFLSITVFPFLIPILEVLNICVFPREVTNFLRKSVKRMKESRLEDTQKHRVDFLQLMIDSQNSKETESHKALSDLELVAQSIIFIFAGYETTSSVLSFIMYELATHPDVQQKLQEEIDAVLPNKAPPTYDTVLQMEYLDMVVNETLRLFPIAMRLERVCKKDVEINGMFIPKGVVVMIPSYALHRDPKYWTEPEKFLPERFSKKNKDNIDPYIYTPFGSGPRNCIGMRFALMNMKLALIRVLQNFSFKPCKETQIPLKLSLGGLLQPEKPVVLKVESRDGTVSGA
Sequence of Cytochrome P450 2D6 (P10635 whole entry): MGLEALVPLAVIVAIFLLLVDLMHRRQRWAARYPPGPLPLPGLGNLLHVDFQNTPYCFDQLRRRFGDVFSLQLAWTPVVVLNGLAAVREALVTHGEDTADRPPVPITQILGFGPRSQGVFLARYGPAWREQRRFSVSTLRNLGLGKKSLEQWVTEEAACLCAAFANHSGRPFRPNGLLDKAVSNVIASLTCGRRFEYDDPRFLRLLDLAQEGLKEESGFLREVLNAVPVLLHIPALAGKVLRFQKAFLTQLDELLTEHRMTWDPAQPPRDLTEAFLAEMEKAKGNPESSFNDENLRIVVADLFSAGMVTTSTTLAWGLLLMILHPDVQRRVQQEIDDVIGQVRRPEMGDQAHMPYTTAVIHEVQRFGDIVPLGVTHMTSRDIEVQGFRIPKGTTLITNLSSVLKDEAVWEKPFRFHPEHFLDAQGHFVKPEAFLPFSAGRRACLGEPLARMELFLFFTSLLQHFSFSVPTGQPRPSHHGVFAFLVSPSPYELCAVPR

Compound	inhibition at 50 µM (Trypanosoma cruzi) [%]	growth inhibition (GI) (Leishmania infantum)	inhibition (Trypanosoma brucei [1]) [%]	inhibition [2] [%]	inhibition at 10 µM (Trypanosoma brucei [3]) [%]	IC50 [4] [µM]	IC50 (Cytochrome P450 1A2) [µM]	IC50 (Cytochrome P450 2C9) [µM]	IC50 (Cytochrome P450 2C19) [µM]	IC50 (Cytochrome P450 2D6) [µM]	IC50 (Cytochrome P450 3A4) [µM]	GI50 at 48 h [5] [µM]	MNTC at 72 h [6] [µM]	GI50 [7] [µM]	IC50 at 6 h [8] [µM]	Ratio IC50 [9]	inhibition at 10 µM (Leishmania infantum) [%]	growth inhibition (GI) (Trypanosoma cruzi; trypanosoma cruzi, 50 µM)	IC50 [10] [µM]
COc1cc(CNC(=O)c2ccc3nc(N)sc3c2)cc(OC)c1OC	19.8	Non-Toxic	30.8	67.1	9	> 25	> 25	> 25	> 25	> 25	> 25	> 25	> 25	> 25	> 25	2 to 100	–	–	–
Nc1nc2ccc(S(=O)(=O)Cc3ccc(Cl)c(Cl)c3)cc2s1	32.8	–	16.7	26.9	37	> 25	> 25	> 25	< 10	< 10	10 to 25	10 to 25	10 to 25	> 25	> 25	2 to 100	21	–	–
Nc1nc2ccc(S(=O)(=O)Cc3ccccc3)cc2s1	–	Non-Toxic	> 60	27.1	5	> 25	> 25	> 25	> 25	10 to 25	> 25	> 25	> 25	> 25	> 25	2 to 100	–	Non-Toxic	57.6
N=C(N)c1ccc(OCCCCCOc2ccc(C(=N)N)cc2)cc1 [PENTAMIDINE]	–	–	–	–	–	–	> 25	–	> 25	10 to 25	–	> 25	> 25	–	> 25	–	–	–	–
COc1ccc2nc(N)sc2c1	32.9	Non-Toxic	29.9	15.2	6	< 10	10 to 25	> 25	10 to 25	< 10	10 to 25	< 10	> 25	> 25	< 10	2 to 100	–	–	–
COC(=O)C1CCN(C(=O)c2ccc3nc(N)sc3c2)CC1	64.2	–	36.4	23.3	19	> 25	10 to 25	10 to 25	> 25	10 to 25	10 to 25	> 25	> 25	> 25	> 25	2 to 100	8	–	–
Nc1nc2ccc(C(=O)NCCc3cccs3)cc2s1	29.8	Non-Toxic	> 60	18.3	17	< 10	10 to 25	> 25	> 25	< 10	> 25	> 25	> 25	> 25	> 25	2 to 100	–	–	7.5
CSc1ccc2nc(N)sc2c1	22.5	Non-Toxic	16.7	26.9	12	< 10	< 10	> 25	< 10	< 10	> 25	> 25	> 25	> 25	< 10	2 to 100	–	–	–
